Tests used:
[1] = target: T1, UDP-glucuronosyltransferase 1A3 (Homo sapiens, UniProt P35503); assay: Drug metabolism assessed as Vmax/Km ratio for human UGT1A3-mediated T-5224 hydroxyl O-glucuronide formation per mg protein after 10 to 60 mins in presence of UDP-glucuronic acid by HPLC method; type: ADME; conditions: recombinant enzyme
T1 sequence (P35503 whole entry): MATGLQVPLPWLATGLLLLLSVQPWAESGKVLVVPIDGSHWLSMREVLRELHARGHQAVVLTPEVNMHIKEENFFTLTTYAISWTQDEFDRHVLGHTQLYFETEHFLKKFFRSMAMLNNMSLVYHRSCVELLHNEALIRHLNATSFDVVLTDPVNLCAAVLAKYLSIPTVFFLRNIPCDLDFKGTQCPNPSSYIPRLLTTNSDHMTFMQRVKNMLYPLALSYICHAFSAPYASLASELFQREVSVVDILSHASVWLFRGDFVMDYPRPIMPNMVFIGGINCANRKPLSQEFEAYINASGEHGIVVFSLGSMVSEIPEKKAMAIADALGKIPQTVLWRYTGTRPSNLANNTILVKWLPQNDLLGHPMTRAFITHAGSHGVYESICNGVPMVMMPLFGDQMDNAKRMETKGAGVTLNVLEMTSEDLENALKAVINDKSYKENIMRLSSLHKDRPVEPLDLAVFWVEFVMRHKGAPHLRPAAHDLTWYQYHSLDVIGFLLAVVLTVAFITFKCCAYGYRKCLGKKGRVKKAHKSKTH
In short: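 Kinetics used recombinant UGT1A1, 1A3 or 1A8 (0.1 mg protein/mL) with T-5224 at 1–50 μM, 2 mM UDPGA and 60 min at 37°C, in triplicate. G2/G3 were measured by HPLC at 290 nm and fitted to a substrate-inhibition model (Vmax, Km, Ksi). UGT content was quantified by immunoblot, and kcat = Vmax/E0 was derived from it.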

[2] = Drug metabolism assessed as human CYP2D6*1-mediated metabolite formation at 2 uM after 30 mins by HPLC method; type: ADME; conditions: 0.5 h
In short: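 Each recombinant human P450 was used at 50 pmol/mL with an NADPH-generating system and 2 μM 14C-T-5224 (0.5% DMSO final). Buffer was 100 mM Tris-HCl pH 7.5, except 100 mM potassium phosphate pH 7.4 for CYP2A6 and CYP2C9*1. Incubation ran 30 min at 37°C and was stopped with acetonitrile/methanol. Radioactive metabolite peaks were detected by C18 HPLC.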

[3] = target: T2, UDP-glucuronosyltransferase 1A1 (Homo sapiens, UniProt P22309); assay: Drug metabolism assessed as human UGT1A1-mediated T-5224 hydroxyl O-glucuronide formation at 10 uM […] in presence of beta-estradiol by HPLC method; type: ADME; conditions: recombinant enzyme
T2 sequence (P22309 whole entry): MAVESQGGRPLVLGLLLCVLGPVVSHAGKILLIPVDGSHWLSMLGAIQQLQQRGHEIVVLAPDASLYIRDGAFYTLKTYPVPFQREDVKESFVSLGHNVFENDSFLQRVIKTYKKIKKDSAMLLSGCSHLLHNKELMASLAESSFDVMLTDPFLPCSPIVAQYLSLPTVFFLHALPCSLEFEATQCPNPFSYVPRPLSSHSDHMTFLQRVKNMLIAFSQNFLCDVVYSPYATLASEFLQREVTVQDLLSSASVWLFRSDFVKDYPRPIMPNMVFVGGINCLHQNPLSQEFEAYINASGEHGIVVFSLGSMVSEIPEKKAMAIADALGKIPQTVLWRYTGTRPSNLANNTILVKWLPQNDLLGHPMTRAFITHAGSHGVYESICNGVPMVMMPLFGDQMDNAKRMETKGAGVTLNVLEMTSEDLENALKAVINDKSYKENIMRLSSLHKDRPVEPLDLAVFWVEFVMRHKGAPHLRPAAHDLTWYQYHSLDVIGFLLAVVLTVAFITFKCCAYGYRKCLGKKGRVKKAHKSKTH
In short: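 Pooled human liver microsomes or recombinant UGT1A1 were incubated with 10 μM T-5224, 2 mM UDPGA and β-estradiol at 0–500 μM (2% DMSO), in Tris-HCl/MgCl2/alamethicin buffer. Incubation was 10 min (liver microsomes) or 60 min (UGT1A1) at 37°C. G2/G3 were read by HPLC at 290 nm, as mean ± SD, n = 3.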

[4] = target: T1, UDP-glucuronosyltransferase 1A3; assay: Substrate inhibition of human UGT1A3-mediated T-5224 hydroxyl O-glucuronide formation after 10 to 60 mins in presence of UDP-glucuronic acid by HPLC method; type: ADME
In short: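 Recombinant human UGT1A1, UGT1A3 or UGT1A8 from baculovirus-infected insect cells (0.1 mg protein/mL) in 50 mM Tris-HCl pH 7.5, 8 mM MgCl2, alamethicin, 2% DMSO. T-5224 at 1–50 μM with 2 mM UDPGA for 60 min at 37°C. HPLC with UV at 290 nm. Triplicates fitted to a substrate-inhibition model. kcat uses UGT content quantified by immunoblot against recombinant UGT1A1/UGT2B4 standards.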

[5] = target: T1, UDP-glucuronosyltransferase 1A3; assay: Drug metabolism assessed as human UGT1A3-mediated T-5224 acyl O-glucuronide formation at 5 to 50 uM after 60 mins in presence of UDP-glucuronic acid by HPLC method; type: ADME; conditions: recombinant enzyme, 1 h
[6] = Drug metabolism in human intestinal microsomes assessed as T-5224 hydroxyl O-glucuronide formation per mg protein after 10 to 60 mins by HPLC method; type: ADME, Intestine, Microsome
In short: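 Pooled liver microsomes (0.5 mg/mL) were incubated 10 min. Pooled intestinal microsomes (0.25 mg/mL) ran 10 min at T-5224 10–50 μM and 20 min at 1–5 μM. Buffer was 50 mM Tris-HCl pH 7.5 with 8 mM MgCl2, alamethicin and 2 mM UDPGA, at 37°C, in triplicate. Glucuronides G2/G3 were read by HPLC at 290 nm and fitted for Vmax/Km.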

Liver microsome [7] = assay: Drug metabolism in pooled human liver microsomes assessed as T-5224 hydroxyl O-glucuronide formation at 10 uM after 10 mins by HPLC method; type: ADME
In short: (§1)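 T-5224 at 10 μM incubated for 10 min at 37°C with UDPGA (2 mM) in pooled liver (0.5 mg protein/mL) or intestinal (0.25 mg protein/mL) microsomes. Buffer was 50 mM Tris-HCl pH 7.5 with 8 mM MgCl2 and alamethicin, after 5 min preincubation. Stopped with acetonitrile; glucuronides quantified by HPLC at 290 nm.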

Liver microsome [8] = assay: Drug metabolism in pooled human liver microsomes assessed as T-5224 acyl O-glucuronide formation at 10 uM after 10 mins by HPLC method; type: ADME; in short: as §1
[9] = Substrate inhibition of T-5224 hydroxyl O-glucuronide formation in human intestinal microsomes after 10 to 60 mins by HPLC method; parameters: species or system Intestine, Microsome
In short: (§2)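 Pooled liver (0.5 mg protein/mL) or intestinal (0.25 mg protein/mL) microsomes in 50 mM Tris-HCl pH 7.5, 8 mM MgCl2, alamethicin, 2% DMSO. T-5224 at 1–50 μM, 5 min preincubation at 37°C, started with 2 mM UDPGA. Incubated 10 min, or 20 min for intestinal microsomes at 1–5 μM. Acetonitrile stop, glucuronides by HPLC at 290 nm. Triplicates fitted to a substrate-inhibition model.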

Liver microsome [10] = assay: Substrate inhibition of T-5224 acyl O-glucuronide formation in human liver microsomes after 10 to 60 mins by HPLC method; in short: as §2

## O=C(O)CCc1cc(C(=O)c2ccc(OC3CCCC3)cc2O)ccc1OCc1ccc2c(O)noc2c1
[1]
  Vmax/Km: 47.5 µL/min
[2]
  Drug metabolism: metabolite_not_detected
[3]
  Drug metabolism: metabolite_detected
[4]
  Ki: 2550 nM
[5]
  Drug metabolism: metabolite_detected
[6]
  Vmax: 106 pmol/min
Liver microsome [7]
  Drug metabolism: metabolite_detected
Liver microsome [8]
  Drug metabolism: metabolite_detected
[9]
  Ki: 58 µM
Liver microsome [10]
  Ki: 13.2 µM

From ChEMBL document CHEMBL3526015, “Metabolism of the c-Fos/activator protein-1 inhibitor T-5224 by multiple human UDP-glucuronosyltransferase isoforms” (Drug Metab Dispos, 2011)
